NRP1-CendR mod – alters CendR peptide binding to human NRP-1; FAM-RPARPAR peptide binding to NRP-1, fluorescence polarization; inhibition, % at 25 µM; AID 602438; hit rate 0.85% among 360,000; O14786;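 active means inhibition or corrected inhibition above about 18%, plus a signal ratio from 0.5 to 1.5, limit read from the data, passing the limit was not always enough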
Target sequence (O14786 whole entry, looked up): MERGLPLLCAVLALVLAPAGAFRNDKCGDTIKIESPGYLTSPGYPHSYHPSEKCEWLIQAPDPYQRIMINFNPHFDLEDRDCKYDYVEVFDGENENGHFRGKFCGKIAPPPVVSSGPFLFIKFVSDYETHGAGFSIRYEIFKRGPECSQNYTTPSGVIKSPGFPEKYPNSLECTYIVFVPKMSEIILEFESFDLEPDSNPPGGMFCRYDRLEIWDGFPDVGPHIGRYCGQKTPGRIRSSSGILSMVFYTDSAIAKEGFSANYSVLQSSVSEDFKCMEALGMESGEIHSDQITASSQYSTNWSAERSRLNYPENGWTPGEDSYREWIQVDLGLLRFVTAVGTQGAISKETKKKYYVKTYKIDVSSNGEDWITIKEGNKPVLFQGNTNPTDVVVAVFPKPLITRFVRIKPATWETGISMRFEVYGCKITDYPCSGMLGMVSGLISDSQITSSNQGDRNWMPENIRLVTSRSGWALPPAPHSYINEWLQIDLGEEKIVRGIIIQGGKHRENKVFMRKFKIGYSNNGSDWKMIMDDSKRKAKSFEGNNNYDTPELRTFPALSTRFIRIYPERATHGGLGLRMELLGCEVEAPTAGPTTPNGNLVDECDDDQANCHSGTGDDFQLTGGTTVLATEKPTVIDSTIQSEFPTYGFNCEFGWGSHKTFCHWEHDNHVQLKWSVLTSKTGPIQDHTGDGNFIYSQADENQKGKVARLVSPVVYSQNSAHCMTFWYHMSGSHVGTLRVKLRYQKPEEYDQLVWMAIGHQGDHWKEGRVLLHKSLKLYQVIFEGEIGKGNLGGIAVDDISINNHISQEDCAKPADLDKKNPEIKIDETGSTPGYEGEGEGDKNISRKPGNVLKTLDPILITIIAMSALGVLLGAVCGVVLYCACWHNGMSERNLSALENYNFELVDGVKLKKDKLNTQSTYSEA
MT1-MMP act inh – blocks activation of human MT1-MMP; P50281; HT1080 RFP-PRO-GFP cells, GFP/RFP ratio fluorescence, overnight; percent of plate control window, DMSO zero; GFP/RFP ratio change, % at 20 µM; hit rate 0.061% among 360,000;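 active means GFP/RFP ratio change of at least 30% with cell ATP level not reduced by more than half and red fluorescence within 50% of control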
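Assay system: HT1080 cells carrying an RFP-PRO-GFP reporter | Dosing: Single dose of 20 µM compound, 1% DMSO final | Incubation: Cells overnight before dosing, compound overnight, 37 °C, 5% CO2 | Evaluation: GFP/RFP fluorescence ratio | Control set: DMSO and RFP-L50D-GFP cell wells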
SKN-1 block – blocks SKN-1 activity in C. elegans | inhibition, % at 21.8 µM | C. elegans VP596 Pgst-4::GFP/RFP ratio, acrylamide-induced, 24 h | hit rate 0.49% among 360,000;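 active means interference check ratio from 0.5 to 1.5 plus GFP to RFP signal ratio inhibition reaching or exceeding a fixed threshold, cut at about 30% in these data, passing the limit was not always enough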
iPSC survival up – increases survival of single human iPS cells; hiPSC single-cell survival, ATPlite luminescence; 100% = ROCK inhibitor wells, 0% = DMSO; survival enhancement, % at 20 µM; hit rate 0.044% among 360,000; AID 602274; in the data active means survival enhancement above about 18%;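 further: cells exposed to compounds for 16 hours before the ATP read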
* = called active by the depositor; · = not tested or not shown. Shown are actives, neighbours in structure and some others; about 1.4% of the full set was active somewhere.

SMILES	NRP1-CendR mod	MT1-MMP act inh	SKN-1 block	iPSC survival up
O=C(Nc1cccc(S(=O)(=O)N2CCCCCC2)c1)c1ccc2ccccc2n1	-9	-11	7	1
CCC(C)Cn1cnc2c(SCc3ccccc3F)nc(N)nc21 (stereo not drawn)	-7	2	12	-1
Cc1nc2scc(C)n2c(=O)c1S(=O)(=O)NCC1CCN(Cc2ccc(F)cc2)CC1	-8	2	5	0
O=C(NCc1cccnc1)c1ccc(-c2ccc(F)c(F)c2)c2ccoc12	7	5	28	-2
CNC(=O)CSc1nnc(-c2ccco2)n1-c1cccc(C)c1	3	-5	-20	1
CSc1ccc(Cl)c(C(=O)NCCOc2cc(C(C)C)ccc2C)c1	-4	2	3	0
CC(=O)N1CC(C)Sc2ccc(S(=O)(=O)NC3CCCCC3C)cc21 (stereo not drawn)	21*	0	11	-1
CSc1ccc(NC(=O)C(C)N2CCN(C)CC2)cc1 (stereo not drawn)	4	4	25	0
COc1ccc(N=C2C(=Nc3ccc(OC)cc3)N(c3ccc(OC)cc3)C(=S)N2C(=O)c2ccc(OC)cc2)cc1	-10	6	30	0
Oc1ccc(C[C@H]2CNCCN2CC2CCCCC2)cc1	-7	0	-8	1
C=CCN(C(=O)CSc1nc2ccsc2c(=O)n1Cc1ccccn1)c1ccccc1	-4	6	6	0
N#Cc1ccccc1NC(=O)Nc1ccc(Cl)cc1	1	3	0	4
CC(=O)Nc1nc(-c2ccc([N+](=O)[O-])cc2)cs1	8	3	1	-2
Cc1ccc(NC(=O)c2cc(N3C(=O)C4CC=CCC4C3=O)ccc2N2CCCCC2)cc1 (stereo not drawn)	4	-3	-9	-1
NC(Cc1ccc(Cl)cc1)c1csc(Nc2ccc(S(N)(=O)=O)cc2)n1 (stereo not drawn)	-7	-7	22	-2
O=C(CNC(=O)c1ccccc1)OC(C(=O)Nc1cc(C(F)(F)F)ccc1Cl)c1ccccc1 (stereo not drawn)	4	-1	-6	19*
Cn1c(N)c(C(=O)COC(=O)C2(c3ccccc3F)CCCC2)c(=O)n(C)c1=O	32*	1	8	-1
CCN(CC)c1ccc(N=Nc2ncn[nH]2)cc1	-64	28	46*	-2
CC[C@@H]1Cc2[nH][nH]c(=O)c2[C@H](CC(C)C)O1	-1	4	-1	0
Nc1ccccc1Nc1cc(-c2ccccc2)[nH]n1	-16	-17	-13	-1
CN(C)c1ccc(N=Nc2cccc3ccoc23)cc1	3	5	29	0
CCOc1cc(C(=O)Nc2ccc([N+](=O)[O-])cn2)cc(OCC)c1OCC	-2	1	-1	0
CC(=O)Nc1ccc(S(=O)(=O)N2CCSC2c2ccc(Cl)cc2)cc1 (stereo not drawn)	4	11	-4	4
Cc1cn([C@H]2C[C@H](O)[C@@H](CCC(=O)NCCc3ccc4ccccc4c3)O2)c(=O)[nH]c1=O	22*	1	-1	1
CCC(C)C(CO)NCCCn1ccc(NC(=O)OCc2ccccc2)nc1=O (stereo not drawn)	-6	6	-2	-3
SMILES	NRP1-CendR mod	MT1-MMP act inh	SKN-1 block	iPSC survival up
COCCN(C(=S)Nc1ccc(C)cc1C)C(C)c1cccs1 (stereo not drawn)	-3	6	0	0
CC1(c2nnc(-c3ccc(F)cc3)o2)CC(c2c(Cl)cccc2Cl)=NO1 (stereo not drawn)	29*	-1	7	1
Cc1ccc(C(C#N)c2ccc3c(C(F)(F)F)cc(C(F)(F)F)nc3n2)cc1 (stereo not drawn)	-3	5	44*	-3
O=C(O)c1c(Cl)nc2ccccn12	4	-1	7	-2
COc1c(O)cccc1[C@H](O)C1CCN(CCc2ccc(F)cc2)CC1	43*	-19	4	-2
N#Cc1ccc(OCc2nnc(SCC(=O)c3ccccc3)n2-c2ccccc2)cc1	31*	-1	12	5
O=c1c2ccccc2nnn1Cc1ccc(Br)cc1	-4	-3	36*	0
CC(C(C(=O)N1CCCCC1)N1CCCCC1)N1CCCCC1 (stereo not drawn)	14	-3	14	-4
NC(=O)c1nsc(C(=O)N(CC(=O)NCc2ccc3c(c2)OCO3)C2CCCCC2)c1N	2	2	-1	-2
CCOc1ccc(C(=O)OCC(=O)Nc2ccc3c(c2)OCCO3)cc1OC	25*	2	0	7
O=C1NCC(c2ccccc2)C1C(=O)N/N=C\c1ccc(-c2cccc(Cl)c2Cl)o1 (stereo not drawn)	0	0	36*	11
CC(C)(C)c1cc(NCc2ccccn2)n2ncc(-c3ccc(Cl)cc3)c2n1	2	5	5	1
O=C(CC(=O)c1ccccc1)Nc1ccc([N+](=O)[O-])cc1	25*	5	-11	0
Cc1ccc(CCNC(=O)c2coc3nc4ccccc4nc23)cc1	-57	-9	37*	-1
Cc1ccc(Oc2nnc(-c3ccc(C)cc3)c3ccccc23)cc1	29*	1	-4	-2
COc1ccc(NC(=O)C(C)Sc2ccccc2)cc1 (stereo not drawn)	42*	-2	26	-2
N[C@@H](Cc1ccccc1)C(=O)N1CCC(C(=O)N[C@@H](Cc2c[nH]c3ccccc23)C(=O)O)CC1	11	-5	-22	0
O=C1CC(Nc2ccccc2)C(=O)N1CCc1ccccc1 (stereo not drawn)	3	-6	17	4
CCCCNC(=O)CC(NS(=O)(=O)c1ccc(C)cc1)c1ccco1 (stereo not drawn)	-2	-3	-3	-1
Cc1cc(NC(=O)CCC(=O)N(Cc2cccs2)C(C)(C)C(=O)NC2CCCCC2)no1	20*	-3	9	0
CC(=O)Nc1ccc(C(=O)Nc2cccc(S(=O)(=O)N(C)c3ccccc3)c2)cc1	26*	7	2	0
O=C(/C=C/Sc1ccccc1)c1ccccc1	4	-17	81*	-5
O=P(c1ccccc1)(c1ccccc1)c1ccccc1C(Br)Br	28*	-4	4	0
O=C(NCc1ccccn1)C1CCN(C2CCN(Cc3cccc(F)c3)CC2)CC1	23*	3	8	0
CC(C)n1c2ccccc2c2cc([N+](=O)[O-])ccc21	-16	-3	11	-1
COc1cc(C(=O)NCc2ccccc2)cc(Br)c1OC	21*	2	8	-2
Cc1ccc(S(=O)(=O)N2CCCCC2C(=O)O)s1 (stereo not drawn)	46*	5	-14	-1
COc1ccccc1N1CCN(C2CCCN(C(=O)Cn3cccn3)C2)CC1 (stereo not drawn)	24*	-2	4	0
COCCCn1c(SCC(=O)NC(C)C)nnc1-c1ccccc1	-5	-2	36*	5
